Experimental findings from ChEMBL document CHEMBL5365428, “Alkyne as a Latent Warhead to Covalently Target SARS-CoV-2 Main Protease” (J Med Chem, 2023) are described below.

Each structure is given as a SMILES string. The source made the active and inactive calls. The rule behind the calls is not given here. Residues, ends and D or L forms follow the SMILES beside them. *: point of attachment. Cbz = O=C(OCc1ccccc1)*

The subject of data set [1] is SARS-CoV-2. Nature of the data set: Antiviral activity against SARS-CoV-2 infected in HeLa cells expressing ACE2 pre-infected for 1 hr followed by compound addition and measured after 24 hrs. Type of data set: functional, organism-based. The settings on record: Severe acute respiratory syndrome coronavirus 2.
The test system of the next data set is HeLa. In words: Cytotoxicity against human HeLa cells expressing ACE2 upto 10 uM after 20 hrs by Cell Titer-Glo luminescent cell viability assay. In kind it is toxicity, cell-based.
Data set [2] deals with Replicase polyprotein 1ab (Severe acute respiratory syndrome coronavirus 2) (UniProt P0DTD1). Nature of the data set: Binding affinity to recombinant hexa-His tagged SARS-COV2 main protease expressed in Escherichia coli at 10 uM pretreated with (1R,2S,5S)-3-((S)-3,3-dimethyl-2-(2,2,2-trifluoroacetamido)butanoyl)-6,6-dimethyl-N-((S)-5,5,5-trifluoro-1-((S)-2- oxopyrrolidin-3-yl)pent-3-yn-2-yl)-3-azabicyclo[3.1.0]hexane-2-carboxamide. The method, boiled down: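 Competition labeling: recombinant Mpro (1 μg) was […] competitor and clickable probe at the indicated concentrations, at 30 °C for 1 h. TAMRA-azide click reaction, SDS-PAGE and in-gel fluorescence imaging (ex 532/em 600 nm) followed.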

For data set [3] the target is unchanged. Nature of the data set: Binding affinity to recombinant hexa-His tagged SARS-COV2 main protease expressed in HEK293T cells by in-gel fluorescence analysis. In kind it is cell-based. A digest of the protocol: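 HEK293T cells were transiently transfected with an Mpro plasmid. At 24 h post-transfection, they were treated with probe (from a 1000× DMSO stock) in fresh DMEM/10% FBS. Cells were washed, lysed in NP40 buffer and normalised to 1 mg/mL protein. Lysates were click-conjugated to TAMRA-azide, then analysed by SDS-PAGE and fluorescence imaging.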

Data set [4] has the same target. In words: Binding affinity to recombinant hexa-His tagged SARS-COV2 main protease expressed in Escherichia coli pretreated with nirmatrelvir followed by compound addition by SDS-PAGE gel electrophoresis method.
Data set [5] has the same target. In words: Binding affinity to recombinant hexa-His tagged SARS-COV2 main protease expressed in Escherichia coli pretreated with (1R,2S,5S)-3-((S)-3,3-dimethyl-2-(2,2,2-trifluoroacetamido)butanoyl)-6,6-dimethyl-N-((S)-1-((S)-2-oxopyrrolidin-3-yl)but-3-yn-2-yl)-3-azabicyclo[3.1.0]hexane-2-carboxamide followed by compound addition by SDS-PAGE gel electrophoresis method.

Data set [6] has the same target. In words: Binding affinity to recombinant hexa-His tagged SARS-COV2 main protease expressed in Escherichia coli incubated for 1 hr by SDS-PAGE gel electrophoresis method. The method, boiled down:
(§1)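 E. coli-expressed Mpro was incubated with Alk-4d or Alk-4i at 30 °C for 1 h. Click chemistry followed at room temperature for 1 h in the dark, with final 25 μM TAMRA-azide, 1 mM TCEP, 100 μM THPTA and 1 mM CuSO4. Samples were boiled, run on 4–20% SDS-PAGE, scanned at ex 532/em 600 nm, and silver-stained to check loading.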

For data set [7] the target is unchanged. Nature of the data set: Inhibition of recombinant hexa-His tagged SARS-COV2 main protease expressed in Escherichia coli upto 30 uM using Dabcyl-KTSAVLQISGFRKM-E(Edans)-NH2 as substrate preincubated for 15 mins followed by substrate addition and measured after 1 hr by FRET assay. The note with it: time 75.0 min. The method, boiled down:
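Fluorescence (ex 340/em 475 nm) was read every 38 s for 1 h. IC50 came from initial velocities, in duplicate.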

The target is the same in data set [8]. Nature of the data set: Binding affinity to recombinant hexa-His tagged SARS-COV2 main protease expressed in Escherichia coli at 300 nM by in-gel fluorescence analysis. A digest of the protocol: as §1
The target is the same in data set [9]. In words: Binding affinity to SARS-COV2 main protease at 30 uM preincubated with nirmatrelvir followed by compound addition measured over 6 hrs. The method, boiled down:
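Pulse-chase competition: recombinant Mpro was pretreated with 1.5 μM nirmatrelvir at 30 °C, then given 30 μM Alk-4i probe for various times. Click conjugation to TAMRA-azide was followed by SDS-PAGE and in-gel fluorescence (ex 532, em 600 nm). The nirmatrelvir dissociation half-life was derived from the labeling curve.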

For the next data set, the system named is HEK293T. In words: Binding affinity to proteome in HEK293T cells at 10 uM after 5 hrs. Type of data set: cell-based. The settings on record: Homo sapiens. A digest of the protocol:
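Parental HEK293T cells were treated with clickable probe at various concentrations for 5 h. Cells were harvested and lysed in NP40 buffer, and protein was normalised to 1 mg/mL. Lysates were click-conjugated to TAMRA azide, resolved by SDS-PAGE and imaged for in-gel fluorescence.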

For data set [10], the system named is SARS-CoV-2. In words: Antiviral activity against SARS-CoV-2 infected in HeLa cells expressing ACE2 at 3 uM pre-infected for 1 hr followed by compound addition and measured after 24 hrs by RT-qPCR analysis. Type of data set: functional, Severe acute respiratory syndrome coronavirus 2.
The target in data set [11] is T1, Cathepsin K (Homo sapiens) (UniProt P43235).
T1 sequence (whole entry): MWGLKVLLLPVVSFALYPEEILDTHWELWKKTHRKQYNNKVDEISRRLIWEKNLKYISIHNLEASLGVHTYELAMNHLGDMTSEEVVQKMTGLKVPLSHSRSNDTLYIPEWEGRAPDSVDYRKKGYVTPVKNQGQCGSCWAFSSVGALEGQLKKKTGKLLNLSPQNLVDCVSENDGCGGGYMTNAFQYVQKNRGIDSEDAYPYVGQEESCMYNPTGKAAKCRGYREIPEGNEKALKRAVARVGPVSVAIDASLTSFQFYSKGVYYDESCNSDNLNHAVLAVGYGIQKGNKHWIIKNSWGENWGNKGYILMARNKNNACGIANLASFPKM
In words: Inhibition of human cathepsin K upto 40 uM preincubated for 20 mins. A digest of the protocol:
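Recombinant cathepsin K (0.042 nM) was preincubated with compound for 20 min in 50 mM NaOAc pH 5.5, 5 mM EDTA, 0.005% Triton X-100, 5 mM DTT and 1% DMSO. Z-FR-AMC was added at 5 μM. Fluorescence (ex 355/em 460 nm) was read at room temperature every 5 min for 2 h, and initial velocities came from the linear portion.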

Data set [12] concerns the target Procathepsin L (Homo sapiens) (UniProt P07711). Nature of the data set: Inhibition of human cathepsin L upto 40 uM preincubated for 20 mins. A digest of the protocol: (§2)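 Z-FR-AMC was added at 10 μM. Fluorescence (ex 355/em 460 nm) was read at room temperature every 5 min for 2 h, and initial velocities came from the linear portion.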
The target in data set [13] is Cathepsin B (Homo sapiens) (UniProt P07858). Nature of the data set: Inhibition of human cathepsin B upto 40 uM preincubated for 20 mins. A digest of the protocol:
as §2

Chain of Procathepsin L (Homo sapiens) (P07711 114-333 limits assumed): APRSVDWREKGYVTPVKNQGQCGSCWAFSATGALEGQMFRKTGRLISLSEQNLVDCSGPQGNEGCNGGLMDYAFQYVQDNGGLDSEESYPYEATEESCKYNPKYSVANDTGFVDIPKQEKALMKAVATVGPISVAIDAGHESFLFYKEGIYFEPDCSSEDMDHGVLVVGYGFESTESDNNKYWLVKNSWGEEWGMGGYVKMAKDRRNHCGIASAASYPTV

As for `CC(C)(C)[C@H](NC(=O)C(F)(F)F)C(=O)N1C[C@H]2[C@@H]([C@H]1C(=O)N[C@H](C#CC(F)(F)F)C[C@@H]1CCNC1=O)C2(C)C`, the values for the Activity entry with SARS-CoV-2 [1] and with HeLa were “Dose-Dependent Effect” and “Non-Toxic”, respectively.
`C#CC[C@H](NC(=O)C(F)(F)F)C(=O)N1C[C@H]2[C@@H]([C@H]1C(=O)N[C@H](C#C)C[C@@H]1CCNC1=O)C2(C)C`: the result in data set [2], in data set [4] and in data set [5] was inactive. Also, the Activity entry in [3] was “Dose-Dependent Effect”. In addition, in data set [6], the outcome was Active.
As for `CC(C)C[C@H](NC(=O)OCc1ccccc1)C(=O)N[C@H](C#N)CCC(N)=O`, in data set [7], the inhibition entry is “inactive”.
Turning to `C#CC[C@H](NC(=O)C(F)(F)F)C(=O)N1C[C@H]2[C@@H]([C@H]1C(=O)N[C@H](C#CC(F)(F)F)C[C@@H]1CCNC1=O)C2(C)C`, the outcome (in data set [8]; in [9]; with HEK293T) was Active.
On to `C#C[C@H](C[C@@H]1CCNC1=O)NC(=O)[C@@H]1[C@@H]2[C@H](CN1C(=O)[C@@H](NC(=O)C(F)(F)F)C(C)(C)C)C2(C)C`, for which the Activity is 100% in the data set on SARS-CoV-2 [10] and “Dose-Dependent Effect” with SARS-CoV-2 [1]. Besides, the inhibition result in data set [11], in [12] and in data set [13] was “inactive” each time.
With `CC(C)C[C@H](NC(=O)OCc1ccccc1)C(=O)N[C@H](C=O)CCC(N)=O` (Cbz-Leu-Gln-aldehyde), in [7], the inhibition entry is “inactive”.
